PAFAH1B3 inh – PAFAH1B3 enzyme inhibitors, primary screen, biochemical, fluorescence polarization, human. 340,000 compounds, 0.28% hits. Platelet-activating factor acetylhydrolase IB subunit alpha1 (Homo sapiens), Q15102. recombinant PAFAH1B3, FP-rhodamine probe. inhibition, % at 3.39 µM;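 active means inhibition above the screen-wide average of all tested compounds plus 3 SD, cut at about 25% in these data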;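 further: 0% = enzyme with DMSO only and 100% = wells lacking PAFAH1B3 protein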
Target sequence (Q15102 whole entry, looked up): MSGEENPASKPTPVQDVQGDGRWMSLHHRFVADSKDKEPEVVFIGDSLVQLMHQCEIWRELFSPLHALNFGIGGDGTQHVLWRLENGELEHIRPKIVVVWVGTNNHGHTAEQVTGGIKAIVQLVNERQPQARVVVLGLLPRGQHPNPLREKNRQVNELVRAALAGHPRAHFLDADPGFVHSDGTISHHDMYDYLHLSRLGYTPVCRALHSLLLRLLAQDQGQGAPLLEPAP
IMP-1 inh – IMP-1 metallo-beta-lactamase inhibitors, primary screen, biochemical, epi-absorbance readout, Pseudomonas aeruginosa enzyme; metallo-beta-lactamase IMP-1 (Pseudomonas aeruginosa); purified IMP-1, nitrocefin hydrolysis, epi-absorbance fluorescence; inhibition, % at 5.6 µM; 290,000 compounds, 0.45% hits;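 active means inhibition above the mean plus 3 SD of all compounds in the same screening run, cut at about 4.5% in these data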;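 further: 0% = IMP-1 with DMSO and 100% = DMSO wells lacking enzyme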
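System: Purified IMP-1 | Read-out basis: Percent enzyme inhibition | Controls: IMP-1 with DMSO as 0%, enzyme-free DMSO as 100% | Replicates: One well per compound | Doses: 5.6 µM nominal single concentration | Detection: Epi-absorbance fluorescence, 480 nm excitation, 530 nm emission | Incubation: 25 °C, 15 min preincubation, 25 min reaction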
VIM-2 inh – VIM-2 metallo-beta-lactamase inhibitors, primary screen, biochemical, epi-absorbance readout, Pseudomonas aeruginosa enzyme | purified VIM-2, nitrocefin hydrolysis, epi-absorbance fluorescence | inhibition, % at 5.6 µM | 290,000 compounds, 0.89% hits | AID 1527, 2009;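 active means inhibition above the mean of all tested compounds plus 3 SD, cutoff set per screening run, cut at about 7.5% in these data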;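 further: red hydrolysis product quenches plate fluorescence so inhibitors raise well fluorescence; 0% = enzyme with DMSO and 100% = DMSO without enzyme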
pPAFAH inh – pPAFAH enzyme inhibitors, primary screen, biochemical, fluorescence polarization, human. Platelet-activating factor acetylhydrolase (Homo sapiens), Q13093. inhibition, % at 3.39 µM. 330,000 compounds, 1.5% hits. recombinant pPAFAH, FP-rhodamine probe fluorescence polarization. AID 463082, 2010;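 active means inhibition above the mean inhibition across the screen plus 3 SD, cut at about 25% in these data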;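 further: inhibitors block binding of the rhodamine activity-based probe so polarization drops; 0% = enzyme with DMSO and 100% = wells lacking pPAFAH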
PAFAH1B2 FP inh – PAFAH1B2 enzyme inhibitors, primary screen, biochemical, fluorescence polarization, human; inhibition, % at 3.39 µM; 340,000 compounds, 1.2% hits; recombinant PAFAH1B2, FP-rhodamine activity probe; Platelet-activating factor acetylhydrolase IB subunit alpha2 (Homo sapiens), P68402; AID 492953, 2010;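 active means inhibition above the mean of all tested compounds plus 3 SD, cut at about 24% in these data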;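 further: 0% = enzyme with DMSO and 100% = wells lacking PAFAH1B2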
Target sequence (P68402 whole entry, looked up): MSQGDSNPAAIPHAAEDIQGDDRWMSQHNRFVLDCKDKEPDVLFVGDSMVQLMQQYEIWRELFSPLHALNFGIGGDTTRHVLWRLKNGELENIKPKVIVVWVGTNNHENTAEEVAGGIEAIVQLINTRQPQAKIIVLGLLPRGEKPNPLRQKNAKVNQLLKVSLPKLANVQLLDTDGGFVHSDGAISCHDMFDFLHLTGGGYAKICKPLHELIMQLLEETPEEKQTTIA
PAFAH2 inh – PAFAH2 enzyme inhibitors, primary screen, biochemical, fluorescence polarization, human; inhibition, % at 3.39 µM; recombinant PAFAH2, FP-rhodamine activity probe; Platelet-activating factor acetylhydrolase 2, cytoplasmic (Homo sapiens), Q99487; 340,000 compounds, 0.99% hits;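 active means inhibition above the mean over all tested compounds plus 3 SD, cut at about 30% in these data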;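 further: inhibitors block probe labeling of enzyme so polarization drops; 0% = enzyme with DMSO and 100% = wells lacking PAFAH2 protein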
PAFAH1B3 conf FP – PAFAH1B3 enzyme inhibitors, confirmation, biochemical, fluorescence polarization, human | shares compounds with PAFAH1B3 inh | recombinant PAFAH1B3, FP-Rh activity-based probe | inhibition, % at 3.39 µM | 390 compounds, 30% hits;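 active means average inhibition over triplicate runs above the hit cutoff set in the earlier primary screen, cut at about 25% in these data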;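 further: 0% = enzyme with DMSO and 100% = wells lacking PAFAH1B3 protein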
An asterisk follows results filed as active; . = no result shown; + = active, no number; ! = repeats disagree. Most compounds without a hit are left out; they make up all but 3.6% or so of the library.

SMILES	PAFAH1B3 inh	IMP-1 inh	VIM-2 inh	pPAFAH inh	PAFAH1B2 FP inh	PAFAH2 inh	PAFAH1B3 conf FP
CCOC(=O)c1c(C)oc2c1C(=O)c1ccccc1C2=O	30*	-2	5	6	11	5	23
CC1CCN(C(=O)COC(=O)c2ccc(Br)o2)CC1	3	0	-3	7	6	7	.
CC(=O)c1ccc(S(=O)(=O)NCCC(=O)NC(C)c2ccncc2)cc1 (configuration not stated)	3	.	.	5	3	-7	.
CCN(CC)c1ccc(/C=N/Nc2nc3ccccc3[nH]2)c(O)c1	27*	-4	-4	19	13	6	26*
Cc1ccnc(N2C(=O)c3cccc4c([N+](=O)[O-])ccc(c34)C2=O)c1	31*	1	-2	11	1	5	41*
COc1cccc(-c2ccc(SCC(=O)NC3CCCCC3)nn2)c1	4	-2	0	7	3	1	.
COc1cccc(/C=C(\CC(=O)O)c2nc3ccccc3s2)c1	1	-2	3	-1	8	-36	.
CC1(C)C(=O)Nc2ccccc2N1C(=O)COC(=O)c1ccc(NC(N)=O)cc1	3	.	.	.	7	6	.
CCOc1ccc2nc(SCC(=O)NCc3ccco3)sc2c1	-3	0	-2	6	0	-6	.
CC1(NC(=O)c2cc(Cl)nc3ccccc23)CCS(=O)(=O)C1 (configuration not stated)	35*	.	.	1	3	5	9
Cc1cc(C)c(S(=O)(=O)/N=C2\C=C(NS(=O)(=O)c3ccccc3)C(=O)c3ccccc32)c(C)c1	-5	-5	-5	1	0	4	.
O=c1[nH]c(Nc2ccccc2)cc2cc(Br)ccc12	61*	.	.	16	16	18	14
COc1ccc(C(=O)C[n+]2ccccc2/C=N/O)cc1	26*	-4	-5	2	5	8	18
O=c1c(O[C@@H]2O[C@H](CO)C(O)C2O)c(-c2ccc(O)c(O)c2)oc2cc(O)cc(O)c12 (some centres not stated)	26*	.	.	-2	11	-16	25
Cc1ccccc1-c1cc2c(nn1)-c1ccccc1C2=O	34*	-5	3	1	8	15	7
Cc1ccc(C2=N/C(=C\c3ccc(F)cc3)C(=O)N2)cc1	3	.	.	-6	-2	-2	.
Cc1nnc(N2C(=O)c3cccc4c([N+](=O)[O-])ccc(c34)C2=O)s1	29*	-5	6	1	3	-5	23
O=C1c2ccccc2C(=O)c2c1ccc(O)c2O	30*	.	.	.	6	12	20
O=C(COC(=O)Cc1cccs1)NCC(=O)Nc1ccc(F)cc1	42*	.	.	5	7	1	8
CCCOc1cc2c(C#N)c(N3CCCC3)nc(N)c2c(N)n1	28*	.	.	7	10	15	15
Cc1cc(C(=O)COc2ccccc2C(N)=O)c(C)n1C	8	0	0	-4	0	-5	.
Cc1cccc(C(=O)O)c1NC(=O)Cc1cccc2ccccc12	12	-4	0	6	12	-5	.
O=C1c2cccc3c([N+](=O)[O-])ccc(c23)C(=O)N1Cc1cccnc1	47*	2	7	.	20	6	48*
CC(C)CCC(C)NC(=O)Cc1ccc(S(=O)(=O)N2CCOCC2)s1 (configuration not stated)	1	-3	-1	1	2	-2	.
CCN(CC)c1ccc(NC2=C(Cl)C(=O)c3ccccc3C2=O)cc1	26*	-3	-2	10	6	28	36*
SMILES	PAFAH1B3 inh	IMP-1 inh	VIM-2 inh	pPAFAH inh	PAFAH1B2 FP inh	PAFAH2 inh	PAFAH1B3 conf FP
O=C(NC1(O)C(=O)c2ccccc2C1=O)c1ccccc1	36*	0	-2	2	9	16	37*
COc1ccccc1N1CCN(C2CC(=O)N(c3cccc(Cl)c3)C2=O)CC1 (configuration not stated)	-1	-4	-1	4	-1	9	.
CCC(=O)Nc1ccccc1C(=O)N1CCOCC1	8	-3	-2	6	4	2	.
CCCC(=O)NC1=C(Cl)C(=O)c2ccccc2C1=O	38*	.	.	.	6	20	14
Cc1ccc(NC2=CC(=O)C(=O)c3ccccc32)cc1	25*	-7	-2	9	8	4	21
Cc1ccc(S(=O)(=O)N2CCCCC2)cc1NC(=O)COC(=O)c1ccc2c(c1)OCO2	3	-1	-2	10	4	15	.
COc1ccccc1N1CCN(C(=O)c2cccc(S(=O)(=O)NCc3cccnc3)c2)CC1	-1	.	.	0	4	6	.
COCc1nnc(NC(=O)CCCOc2ccccc2OC)s1	-13	-2	1	3	8	0	.
Cc1ccc(NC2=C(Cl)C(=O)c3ccccc3C2=O)cc1	16	-4	-2	6	9	9	.
CC(=O)Oc1ccc(-c2nc3ccccc3c(=O)o2)cc1	11	-5	-1	-1	3	19	.
COc1ccc(CNC(=O)COC(=O)c2n[nH]c3ccccc23)cc1	2	-3	0	2	-1	10	.
C[C@@H]1COC(=O)[C@H](Cc2ccc(F)cc2)CC/C=C/C[C@@H](CC(=O)N[C@@H](CO)Cc2ccccc2)C(=O)N1	2	.	.	0	11	0	.
CCOP(=O)(Nc1cccc2oc(=O)c3ccccc3c12)OCC	4	.	.	.	4	-4	.
O=Nc1c(O)c2ccccc2c2ccccc12	94*	.	.	15	11	12	66*
O=C(O)CCCCCn1c(SCC(=O)c2ccc(O)c(O)c2)nc2ccsc2c1=O	22	-3	-1	21	8	15	.
S=C(Nc1ccc2nsnc2c1)NC1CCCCC1	56*	-4	-1	8	15	6	2
O=c1c(O)c(-c2ccc(O)cc2)oc2cc(O)cc(O)c12	30*	.	.	21	11	2	24
COc1cc(NCCCNC(C)C)c2nccc(C)c2c1	40*	.	.	.	13	0	13
O=C1C(c2ccccc2)=[N+]([O-])c2ccccc21	28*	.	.	5	5	18	13

Screening results: PubChem, The Scripps Research Institute Molecular Screening Center
